Screening results as filed in PubChem.
ARFGAP1 inh = rat ARFGAP1 inhibition | actives 0.26% (n = 360,000) | AID 651572 | Q62848 | inhibition, % at 16.5 µM | Arfgap1-stimulated ARF1 GTP hydrolysis, GDP FP detection;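 active = inhibition above a per-plate limit, mean inhibition of low control wells plus 3 SD, cut at about 25% in these data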
Target sequence (Q62848 1-136 limits assumed): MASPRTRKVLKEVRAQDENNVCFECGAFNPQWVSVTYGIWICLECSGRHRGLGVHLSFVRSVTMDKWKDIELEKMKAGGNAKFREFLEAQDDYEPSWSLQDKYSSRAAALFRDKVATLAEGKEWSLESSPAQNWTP
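material = rat Arfgap1 catalytic domain, aa 1-136 | also added = human ARF1(Δ1-17)-GTP substrate | compound dosing = one concentration, 16.5 µM, DMSO 1.26% | times = GTP hydrolysis reaction 2 h at 25 °C | measured by = FP, GDP Alexa 633 tracer displaced from anti-GDP antibody, 620/688 nm | evaluation = percent inhibition of Arfgap1-stimulated GTP hydrolysis | replication = single well per compound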
EBNA-1 inh = blocks EBNA-1 binding to DNA. EBNA-1 DNA binding, fluorescence polarization. inhibition, % at 14.8 µM. actives 0.34% (n = 300,000); in the data active = inhibition above about 28%
ZTA DNA inh = counter-screen for EBNA-1 inhibitors: inhibitors of Epstein-Barr virus ZTA. ZTA-DNA binding, fluorescence polarization. P03206. actives 0.15% (n = 320,000). inhibition, % at 11 µM; in the data active = inhibition above about 33%
ASAP1 inh = blocks human ASAP1-stimulated Arf1 GTP hydrolysis; Q9ULH1; GDP FP detection; inhibition, % at 16.5 µM; actives 0.19% (n = 360,000); in the data active = inhibition above about 25%
Target sequence (Q9ULH1 325-724 limits assumed): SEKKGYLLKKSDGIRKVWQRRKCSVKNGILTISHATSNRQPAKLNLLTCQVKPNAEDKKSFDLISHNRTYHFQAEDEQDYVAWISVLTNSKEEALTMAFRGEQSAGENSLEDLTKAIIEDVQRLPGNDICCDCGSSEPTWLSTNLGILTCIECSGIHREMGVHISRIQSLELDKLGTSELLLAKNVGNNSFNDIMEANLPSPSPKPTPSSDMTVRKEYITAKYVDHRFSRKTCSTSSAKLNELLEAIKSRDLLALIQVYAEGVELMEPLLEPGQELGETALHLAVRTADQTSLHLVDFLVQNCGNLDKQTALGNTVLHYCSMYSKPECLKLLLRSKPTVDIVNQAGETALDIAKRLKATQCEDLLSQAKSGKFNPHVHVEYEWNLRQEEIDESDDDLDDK
ARFGAP1 confirm = confirmation of rat ARFGAP1 inhibitors; shares compounds with ARFGAP1 inh; ARFGAP1-stimulated ARF1 GTP hydrolysis, GDP tracer FP; inhibition, % at 16.5 µM; actives 30% (n = 890);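 active = average inhibition over triplicates above the hit cutoff set in the earlier primary screen, cut at about 25% in these data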
Large screens that a line does not name were inactive (follow-up assays come after a bar, where shown). Rows were chosen to be rich in hits. Some 0.75% of all compounds tested hit in one or more screens of this group.

COc1ccc(NC(=O)C(=O)NCCC2CCCCN2S(=O)(=O)c2ccc(F)cc2)cc1 (configuration not stated)	ARFGAP1 inh 28 | ARFGAP1 confirm inactive
COc1ccc(OC)c(-c2cc(C(=O)Nc3c(C)nn(Cc4ccccc4)c3C)no2)c1	none
Cn1c(SCC(=O)NCCNC(=O)CSc2nnc(C(F)(F)F)n2C)nnc1C(F)(F)F	none
Cc1c(Cl)sn(-c2ccc(Cl)cc2)c1=O	ARFGAP1 inh 30 (no result: EBNA-1 inh, ZTA DNA inh) | ARFGAP1 confirm inactive
C=CCc1cc(C(=O)N2CCCCC2)ccc1O	none
C[C@@H]1CN([C@@H](C)CO)C(=O)CCCn2cc(nn2)CO[C@H]1CN(C)C(=O)Nc1cccc(F)c1	none (no result: EBNA-1 inh, ZTA DNA inh)
CN(C)S(=O)(=O)Nc1ccc(NS(=O)(=O)N(C)C)c(S(=O)(=O)c2ccccc2)c1	none
c1ccc(-n2ncc3c(N4CCCCC4)ncnc32)cc1	none
CCOc1ccc(-n2c(SCc3ccc([N+](=O)[O-])cc3)nnc2-c2ccccc2)cc1	ARFGAP1 inh 33 | ARFGAP1 confirm inactive
COc1ccc(C(=O)N/N=C/c2cc(Br)ccc2O)cc1OC	ARFGAP1 inh 33 | ARFGAP1 confirm 50
COC(=O)[C@]12C[C@H](CC(=O)NCCCN3CCCC3=O)C(=O)N(CCC3=CCCCC3)C1=C[C@H](COCc1ccccc1)O[C@@H]2C	none (no result: EBNA-1 inh, ZTA DNA inh)
COC(=O)C1=C(C)N(Cc2ccc(C(F)(F)F)cc2)C(=NCC2CC2)NC1c1ccccc1C(F)(F)F (configuration not stated)	none (no result: EBNA-1 inh, ZTA DNA inh)
O=C(O)c1ccc(Cn2cnc3scc(-c4ccccc4)c3c2=O)cc1	ARFGAP1 inh 25 | ARFGAP1 confirm inactive
Cc1ccc(Cn2c(-c3nonc3N)nc3ccccc32)cc1	none
O=C(CCc1ccc(O)c(O)c1)N/N=C/c1ccc2c(c1)OCO2	none
C=CCNc1cccc2c1S(=O)(=O)N[C@H](Cc1ccccc1)CO2	none (no result: EBNA-1 inh, ZTA DNA inh)
Brc1cccc(OCCSc2ncccn2)c1	none
O=C(NCCCO)C(=O)Nc1cc2c3c(c1)CCC(=O)N3CCC2	ARFGAP1 inh 27 | ARFGAP1 confirm inactive
Nc1ccn([C@@H]2O[C@H](C(=O)N[C@H](Cc3ccccc3)C(=O)Nc3ccc4scnc4c3)[C@@H](O)[C@H]2O)c(=O)n1	none (no result: EBNA-1 inh, ZTA DNA inh)
CC(C)N(Cc1nc(-c2ccc(Cl)cc2)no1)Cc1nccn1C	ARFGAP1 inh 25 | ARFGAP1 confirm inactive
CCN(C(=O)CSc1nnc(-c2cccs2)n1CC)C1CCS(=O)(=O)C1 (configuration not stated)	none
COCCCn1c(C)cc(C(=O)CN2c3cccc4cccc(c34)S2(=O)=O)c1C	ARFGAP1 inh 32 (no result: EBNA-1 inh) | ARFGAP1 confirm 36
O=S(=O)(NCc1ccc(Cl)cc1)c1ccc(Br)cc1C1CC[C@@H](O)C1 (some centres not stated)	none (no result: EBNA-1 inh, ZTA DNA inh)
COc1cccc(-c2cnc3c(NC(C)=O)cc(-c4cccc(C(=O)NCCN(C)C)c4)cn23)c1	ARFGAP1 inh 44 (no result: EBNA-1 inh, ZTA DNA inh) | ARFGAP1 confirm inactive
C[C@H](O)[C@@H]1CN2CCc3c([nH]c4c(-c5ccccc5)cccc34)[C@@H]2C[C@@H]1N(C)C(=O)NC1CCCCC1	none (no result: EBNA-1 inh, ZTA DNA inh)
O=C(N[C@H](Cc1ccccc1)C(=O)O)[C@H]1O[C@@H](n2ccc(=O)[nH]c2=O)[C@H](O)[C@@H]1O	none (no result: EBNA-1 inh, ZTA DNA inh)
COc1cccc(C(=O)N[C@H](C(=O)N2CCC[C@H]2C(=O)NCc2ccccc2)c2ccccc2)c1	none (no result: EBNA-1 inh, ZTA DNA inh)
CC(C)Oc1ccc(CCC(=O)N/N=C/c2ccc3c(c2)OCO3)cc1	ARFGAP1 inh 32 | ARFGAP1 confirm inactive
CC(C)=CCC/C(C)=C/Cc1c(O)ccc(C(=O)/C=C/c2ccc(O)cc2)c1O	ARFGAP1 inh 28 | ARFGAP1 confirm 26
Cc1cc(S(=O)(=O)Nc2cccnc2)c(C)s1	ARFGAP1 inh 25 | ARFGAP1 confirm inactive
CCCc1cc(=O)oc2cc(OCC(=O)NCCc3c[nH]c4ccccc34)ccc12	ARFGAP1 inh 26 | ARFGAP1 confirm inactive
O=C(N[C@H](C(=O)N1CCC[C@H]1C(=O)NCCc1ccccc1Cl)c1ccccc1)C1CC1	none (no result: EBNA-1 inh, ZTA DNA inh)
CC(C)C[C@H]1COc2cc(Br)ccc2S(=O)(=O)N1Cc1cccc(Cl)c1	none (no result: EBNA-1 inh, ZTA DNA inh)
O=C(N/N=C/c1ccc2c(c1)OCO2)c1ccc(NC(=O)c2ccc(F)cc2)cc1	ARFGAP1 inh 25 | ARFGAP1 confirm inactive
C[C@@H]1COc2cccc(NC3CC3)c2S(=O)(=O)N1	none (no result: EBNA-1 inh, ZTA DNA inh)
COc1ccc(CCN2C(=O)NC(NC(=O)CCc3ccccc3)(C(F)(F)F)C2=O)cc1OC (configuration not stated)	none
O=C1Nc2c(Cl)cc(Cl)cc2C12Nc1ccccc1S2 (configuration not stated)	none (no result: EBNA-1 inh, ZTA DNA inh)
O=C(Cc1cccs1)Nc1cccc(-c2nc3cc4ccccc4cc3[nH]2)c1	ARFGAP1 inh 25 | ARFGAP1 confirm 25
CN1CC[C@@H]2CN(S(=O)(=O)c3ccccc3)[C@H](c3ccccc3Br)C[C@@H]21	none (no result: EBNA-1 inh, ZTA DNA inh)
Cc1cc(=O)n(C2CCS(=O)(=O)C2)[nH]1 (configuration not stated)	ARFGAP1 inh 29 | ARFGAP1 confirm inactive
CCN1CCN(c2ccc(S(=O)(=O)N3CCOCC3)cc2NC(=O)/C=C/c2ccc(OC)cc2OC)CC1	ARFGAP1 inh 33 | ARFGAP1 confirm inactive
Cc1cc(O)cc(=O)n1-c1cccc(Br)c1	none (no result: EBNA-1 inh, ZTA DNA inh)
Cc1ccccc1NC(=O)c1cccc(NC(=O)c2c(C(=O)O)cccc2[N+](=O)[O-])c1	none
Nc1nnnn1/N=C/c1ccc(Br)cc1	none (no result: EBNA-1 inh, ZTA DNA inh)
C[C@@H]1COc2cc(N3CCCC3)ccc2S(=O)(=O)N1	none (no result: EBNA-1 inh, ZTA DNA inh)
COc1cc(NC(=S)NC(=O)c2ccc(C(C)(C)C)cc2)ccc1NC(=O)c1cccs1	none
O=C(NC1CCCC1)[C@@H]1CCCN1C(=O)[C@@H](NC(=O)N1CCOCC1)c1ccccc1	none (no result: EBNA-1 inh, ZTA DNA inh)
COc1ccccc1CN1C(=O)C(Cc2ccccc2)ON=C1c1ncccc1C (configuration not stated)	none (no result: EBNA-1 inh, ZTA DNA inh)
Cc1ccc2nc(SCC(=O)N3CCCC3)nc(=O)n2c1	ARFGAP1 inh 61 | ARFGAP1 confirm 44
O=C(Nc1nc2ccc(SC(F)F)cc2s1)c1ccc(NS(=O)(=O)c2ccc(F)c(F)c2)cc1	ARFGAP1 inh 26 | ARFGAP1 confirm 30
Cc1ccc(/C=N/N2CCN(Cc3ccccc3)CC2)o1	none
CC(OC(=O)c1cc2c(s1)CCCCC2)C(=O)NC(N)=O (configuration not stated)	ARFGAP1 inh 28 | ARFGAP1 confirm inactive
O=c1c2ccccc2nc(/C=C/c2cccnc2)n1CCc1ccccc1	none
Cc1cc(C)n(C(C)CNS(=O)(=O)c2ccc(Cl)cc2)n1 (configuration not stated)	ARFGAP1 inh 25 | ARFGAP1 confirm inactive
COCc1[nH]nc2c1C(c1ccc(Br)cc1)N(Cc1ccccc1)C2=O (configuration not stated)	none (no result: EBNA-1 inh, ZTA DNA inh)
Cc1ccc(/C=N/N(Cc2ccccc2)c2ccccc2)o1	ARFGAP1 inh 33 | ARFGAP1 confirm inactive
